In ChEMBL document CHEMBL1121585, “Inhibitors of phenylethanolamine N-methyltransferase and epinephrine biosynthesis. 1. Chloro-substituted 1,2,3,4-tetrahydroisoquinolines” (J Med Chem, 1980):

Assays:
Type in all cases: functional
Rattus norvegicus = assay: Phenylethanolamine N-methyl-transferase inhibition determined as of [3H]epinephrine biosynthesis in rats at 50 mg/kg (po)
Mus musculus [1] = assay: Minimum active dose(MAD) for decrease in norepinephrine (NE) / epinephrine(E) ratio was measured in mice (po)
Outline: (§1)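 Male Charles River mice, 30–40 g, groups of five. Oral dosing in 1% methylcellulose twice daily for 7 days, plus a final morning dose. Killed 2 h later; adrenals homogenised in 0.4 N HClO4 and alumina-extracted. E and NE measured.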

Mus musculus [2] = assay: Maximum inactive dose(MID) for decrease in norepinephrine (NE) / epinephrine(E) was measured in mice (po); outline: as §1
Mus musculus [3] = assay: Minimum active dose(MAD) for decrease in norepinephrine (NE) / epinephrine(E) was measured in mice (po); outline: as §1

| SMILES | inhibition in vivo at 50 mg/kg (Rattus norvegicus) [%] | MAD (Mus musculus [1]) [mg/kg] | MID (Mus musculus [2]) [mg/kg] | MAD (Mus musculus [3]) [mg/kg] |
| --- | --- | --- | --- | --- |
| Clc1ccc2c(c1)CNCC2 | 78 | 12.5 | 7.5 |  |
| Clc1c(Cl)c(Cl)c2c(c1Cl)CCNC2 |  | 100 | 25 |  |
| Clc1cc(Cl)c2c(c1Cl)CNCC2 | 16 |  | 100 |  |
| Clc1ccc2c(c1Cl)CNCC2 |  |  | 2.5 | 5 |
| Clc1cccc2c1CNCC2 | 45 | 7.5 | 2.5 |  |
| Clc1cc2c(c(Cl)c1Cl)CNCC2 | 25 |  | 50 |  |
